The structures appear in SMILES notation.

The nature of the data set: Toxicity liver stage against HepG2, at 10uM. In kind it is cell-based. Also noted: test concentration 10 uM, cell line HepG2-A16-CD81EGFP. Particulars: human, HepG2-A16-CD81EGFP cells; read-out: INHIBITION
In short, it runs like this:
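Uninfected HepG2-A16-CD81EGFP cells, 3 × 10^3 per well, 1536-well, plated on prespotted compound at 10 μM final, parasite-free screening media added to match infected plates; puromycin 10 μM positive, DMSO 0.5% negative; run in parallel with 48 h PbLuc assay at 37 °C, 5% CO2; viability by CellTiter-Glo luminescence, normalized to controls.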
Consider `c1cc(-c2nnc([C@H]3CCN(C4CCOCC4)C3)o2)ccn1`, for which the cytotoxicity at 10 µM was -61.3%. As for `COc1ccccc1CNC(=O)COc1c(C)n(C)ccc1=O`, the cytotoxicity at 10 µM is -41.4%. For `COc1ccc(CNc2c(N3CCN(C(C)=O)CC3)c(=O)c2=O)cc1`, the cytotoxicity at 10 µM was -2.36%. Take `COCCCNC(=O)Cc1cc(-c2ccc(Cl)cc2)on1`: the cytotoxicity at 10 µM is -21.4%. The figure for `O=C1CC(NS(=O)(=O)c2ccc(Br)cc2)CN1` (configuration not stated) is -0.154%. For the molecule `O=C(NCCNc1cc(N2CCCC2)cnn1)Nc1ccccc1F`, the cytotoxicity at 10 µM is -0.367%. Regarding `COCCN1CCc2ncc(CNc3cc(N(C)C)ncn3)n2CC1`, the cytotoxicity at 10 µM was -1.95%.

For the molecule `c1cnn(Cc2nnc3n2CCCN(c2nccs2)C3)c1`, the cytotoxicity at 10 µM was found to be 9.37%.

In the case of `CC(C)CN1C(=O)CO[C@@H]2CN(C(=O)CC(F)(F)F)C[C@H]21`, the cytotoxicity at 10 µM is -1.74%. In the case of `Cc1cccc(C(=O)N2CCO[C@H]3[C@H](OCCN(C)C)CC[C@@H]32)n1` it was 3.31%; in that of `CC(C)NC(=O)C1CN(C(=O)Cc2ccccc2)CC12CCOCC2` (configuration not stated), 5.31%; in that of `COC(=O)C1CCN(C(=O)c2cc(Br)ccc2-n2cnnn2)CC1`, 4.67%. With `CC(C)CN1C(=O)CC(N2CCN(c3ccc(F)cc3)CC2)C1=O` (configuration not stated), the cytotoxicity at 10 µM stood at 6.56%. On to `O=C(CC1Cn2ncnc2NC1=O)Nc1cccc(C(F)(F)F)c1` (configuration not stated), for which the cytotoxicity at 10 µM was 6.17%. The figure for `CCOc1ccc(N2CCCN=C2NC(=O)c2cccc(C)c2)cc1` is 1.61%; for `O=C(c1ccc(Cn2cc(Br)cn2)cc1)N1CCCC1` it is -7.86%; for `O=C(Cc1cccs1)NCc1ccnc(C2CCCOC2)n1` (configuration not stated) it is 1.2%. In the case of `c1cc2cc[nH]c2c(CC2CN(Cc3cscn3)C2)n1` it was 13.8%; in that of `COc1ccc(C2Nc3ccccc3C3=NCCCN32)cc1OC` (configuration not stated), 6.05%.

For `CC1(C(=O)NCCc2ccc(F)cc2)CCOCC1`, the cytotoxicity at 10 µM is 5.42%.

Turning to `O=C(c1ccc(Cl)cc1)N1CCn2c(nn(-c3cccc(Cl)c3)c2=O)C1`, the cytotoxicity at 10 µM came out at 5.84%. Turning to `CN(C(=O)CSc1ncc[nH]1)C1CC1`, the cytotoxicity at 10 µM turned out to be 7.97%.

As to `Cc1cc(N2CCCC(c3nncn3C3CC3)C2)ncn1` (configuration not stated), the cytotoxicity at 10 µM was -6.48%. As for `COc1cccc(C(CO)NC(=O)Cc2cccc(C)c2)c1` (configuration not stated), the cytotoxicity at 10 µM stood at 4.53%.

For `COc1ccc(Cc2noc(C3=NN(C)C(=O)CC3)n2)cc1OC`, the cytotoxicity at 10 µM worked out at 13.3%. In the case of `O=C(NCC1CCN(CCc2ccccc2)C1)NCC1(O)CCC1` (configuration not stated) it was -0.128%. As to `O=S(=O)(NCCc1ccccc1F)N1CCOCC1`, the cytotoxicity at 10 µM is -1.7%. Turning to `c1cnn(C2CN(c3nc(-c4ccncc4)nc4c3CCC4)C2)c1`, the cytotoxicity at 10 µM was -43%.

As for `COCC1CN(c2ccc(Cl)cc2C#N)CCO1` (configuration not stated), the cytotoxicity at 10 µM came to 11.1%. For the molecule `CCC(CCNCc1cnc(C2CCC2)s1)N1CCCC1=O` (configuration not stated), the cytotoxicity at 10 µM is -3.13%. In the case of `O=C(NCc1nc(C2CC2)no1)N1CCOC(c2cccc(F)c2)C1` (configuration not stated) it was -44.6%.

On to `CNC(=O)c1cccc(NC(=O)c2ccnc(N(C)C)c2)c1C`, for which the cytotoxicity at 10 µM came out at 4.9%. In the case of `Cc1nn(C)c(Cl)c1C1CCCN1C(=O)c1ccc(N(C)C)nn1` (configuration not stated) it was -9.01%.

For `COC(C(=O)N1CCN(Cc2noc(C)n2)CC1)c1ccccc1` (configuration not stated), the cytotoxicity at 10 µM is -1.8%.

For the molecule `CCCN(CCS(C)(=O)=O)C1CCc2ccccc2C1` (configuration not stated), the cytotoxicity at 10 µM is -5.08%. For `Cc1sc2nc(C(F)(F)F)nc(N3CCCN(C)CC3)c2c1C`, the cytotoxicity at 10 µM was -26.8%. As for `CN(Cc1cc(=O)c(O)co1)C1CCN(c2ccc(F)cc2)CC1`, the cytotoxicity at 10 µM was -3.73%.

Take `COc1cc(CNc2cc(-c3nncn3C)ccn2)cc(OC)c1OC`: the cytotoxicity at 10 µM is -3.78%. In the case of `Cc1ccc(S(=O)(=O)n2ccc(C(=O)NCC(F)(F)F)c2)cc1`, the cytotoxicity at 10 µM is -4.78%. In the case of `Cc1nnc2n1CCN(C(=O)c1cnc(C3CC3)s1)C2` it was -5.19%. `CSCC(CCO)NC(=O)c1cccc(C)c1Cl` (configuration not stated): the cytotoxicity at 10 µM stood at 16.8%. In the case of `CC(C)c1nnc(NC(=O)CCc2cc(F)ccc2F)[nH]1` it was -16.9%; in that of `CCc1ccsc1C(=O)N1CCS(=O)(=O)CC1`, 5.36%; in that of `CSc1[nH]c(=O)c(C(=O)N2CCCC2c2cccs2)cc1C#N` (configuration not stated), -3.49%. The figure for `CCNc1nc(C(=O)N(C)Cc2nc(CC)no2)cs1` is -6.56%; for `CCNC(=O)CNS(=O)(=O)c1cc(Br)ccc1F` it is -55.4%; for `CC(C)NC(=O)CC(C)NCc1ccc(F)cc1Cl` (configuration not stated) it is -40.7%. In the case of `O=C(O)c1ccc(S(=O)(=O)Nc2ccccc2CC(F)(F)F)c(F)c1` it was 6.02%; in that of `COc1cccc(CN(C)C(=O)CN2CC(n3nc(C)cc3C)C2)c1`, -1.38%; in that of `COCC1CN(CCc2ccc(OC)c(OC)c2)Cc2c1cnn2C` (configuration not stated), -105%. `CN(C)C(=O)CN1CCC2(CCCN(Cc3ccoc3)C2)C1=O` (configuration not stated): the cytotoxicity at 10 µM is -103%. As to `CCCSc1ncc(-c2nccn2CCC(N)=O)cn1`, the cytotoxicity at 10 µM was -10.4%. As for `CCC1CC(=O)NCc2nc3sc(C)cn3c21` (configuration not stated), the cytotoxicity at 10 µM came to 5.27%. The figure for `O=C(NCC1CCN(Cc2cc3ccccc3[nH]2)C1)C1CCCCC1` (configuration not stated) is 9.81%; for `Cc1cc(=O)c2ccccc2n1CC1CCN(C(C)C)C1` (configuration not stated) it is 4.64%. On to `COc1coc(CN2CCCC3(CCC(=O)N(C4CC4)C3)C2)cc1=O` (configuration not stated), for which the cytotoxicity at 10 µM is -39.9%. The figure for `Cc1ccc(-c2cn[nH]c2C2CCCN(c3cnccn3)C2)cc1` (configuration not stated) is 73.6%; for `CNc1nc(C(=O)NCC2CCOc3ccccc3C2)cs1` (configuration not stated) it is 2.53%; for `CN1[C@H](CO)C[C@H](CNCc2ccc(Cl)c(F)c2)[C@@H]1c1ccccc1F` it is -8.39%. In the case of `COc1ccc(OC)c(C2CCN(C(=O)C3CCN(C(C)C)CC3)C2)c1` (configuration not stated) it was -7.49%. In the case of `CCOC(=O)CCNC(=O)N1CCOC(Cc2cccc(OC)c2)C1` (configuration not stated) it was -1.13%; in that of `CC(NC(=O)c1ccc(=O)n(C)c1)c1ccccc1-n1cccn1` (configuration not stated), 2.68%. With `OCCC1CN(c2ncnc3[nH]cnc23)CCN1Cc1cccs1` (configuration not stated), the cytotoxicity at 10 µM turned out to be 12.8%.

Turning to `CSc1nccc(N2CCC(NCCN3CCOCC3)CC2)n1`, the cytotoxicity at 10 µM is -49.5%. The figure for `CCN(Cc1ccncc1)c1cc(C2CCCNC2)nc(C)n1` (configuration not stated) is -5.21%. The figure for `CNc1ncccc1CN1CCN2CCN(C)CC2C1` (configuration not stated) is -2.46%; for `COc1nccnc1N1CCC(C(=O)O)(n2ccc(C(C)(C)C)n2)CC1` it is -4.05%. The figure for `CC1CCCN(CCCNC(=O)c2ccc(N(C)S(C)(=O)=O)cc2Cl)C1` (configuration not stated) is -2.28%; for `COc1ccc(C(=O)N2CCOC3(CNCCOC3)C2)c(OC)n1` (configuration not stated) it is -8.2%. Turning to `O=C(Cn1c(=O)n(Cc2ccco2)c2ncccc21)NC1CCCCC1`, the cytotoxicity at 10 µM came to 4.73%. Turning to `Cc1nccn1-c1cccc(C2CCCN(C(=O)c3cc[nH]n3)C2)n1` (configuration not stated), the cytotoxicity at 10 µM came to 0.481%. In the case of `COc1ccc(CNC(=O)NC(C)(C(=O)O)c2ccco2)cc1F` (configuration not stated) it was 0.808%; in that of `CCc1nnsc1C(=O)N1CCCC(n2ccnc2C(C)C)C1` (configuration not stated), -16%; in that of `Cc1cnn(C2CCCN(C(=O)Cc3c(C)nn(C)c3C)C2)c1` (configuration not stated), -6.71%.

For `NC(=O)c1ccc(C(=O)N2CCCCC2Cn2cccn2)s1` (configuration not stated), the cytotoxicity at 10 µM came out at 0.977%. `CCOCCN1CCN(Cc2nc(CC(C)C)no2)CC1`: the cytotoxicity at 10 µM is -13%. Turning to `CN1CCCc2cc(CNC(=O)c3cc[n+]([O-])cc3)ccc21`, the cytotoxicity at 10 µM was -1.11%. Consider `Cc1nc(CN(C)C2CCN(CCn3cc(C#N)cn3)C2)no1` (configuration not stated), for which the cytotoxicity at 10 µM was -3.82%. As for `Cc1nc(C2CCCN(C(=O)CCCn3cccn3)C2)no1` (configuration not stated), the cytotoxicity at 10 µM is -3.84%. In the case of `O=C(NCCc1ccc(Cl)s1)NCc1nnc2n1CCC2` it was -7.15%; in that of `CCN(CC)C(=O)CN(C)C1CCc2ccccc21` (configuration not stated), -5.1%; in that of `c1cnn(CCNCc2nnc(C3CC3)o2)c1`, -10.5%. `COc1ccc(C2=CCN(C(=O)CN(C)Cc3ccoc3)CC2)cc1`: the cytotoxicity at 10 µM was -4.87%. For `Cc1nc(C)n(CC2CCCN(CCc3ccccn3)C2)n1` (configuration not stated), the cytotoxicity at 10 µM is -1.59%.

In the case of `CC(C)COCC(NC(=O)c1cc[nH]n1)c1ccco1` (configuration not stated), the cytotoxicity at 10 µM was -4.72%. Take `CC(C)NC(=O)[C@@H]1C[C@@H]2CCN(Cc3ccoc3)C[C@H]2O1`: the cytotoxicity at 10 µM is -109%.

Regarding `Cc1ccc(N2CC[C@H]3CO[C@H](CN(C)Cc4ccco4)[C@H]3C2)nn1`, the cytotoxicity at 10 µM stood at 8.35%.

Regarding `Cc1ccc(N2CCC3(CCCN(C(=O)c4cccnc4)C3)C2)nn1` (configuration not stated), the cytotoxicity at 10 µM was 2.21%. In the case of `O=C(CO[C@@H]1CC[C@H]2[C@H]1OCCN2Cc1ccccn1)N1CCCC1` it was -3.98%.

As to `COCCN1CCOCC12CCN(c1nccs1)CC2`, the cytotoxicity at 10 µM was -102%. Turning to `O=C(O)CN1CCC(F)(F)C2(CCN(c3ccccc3)C2)C1` (configuration not stated), the cytotoxicity at 10 µM came out at 10.7%. The figure for `c1cncc(COCc2nnc3n2CCN(Cc2ccco2)C3)c1` is -4.04%; for `COCCN1CCN(c2cccc(C)n2)Cc2ccc(C)nc21` it is -106%. For `O=C(N1CCCC1)N1CCC[C@]2(C[C@@H](OCc3ccncc3)CO2)C1`, the cytotoxicity at 10 µM was determined as 7.19%. The figure for `CC(C)Nc1ncnc2c1CCN(C(=O)c1ccncc1F)CC2` is 4.76%; for `CN(C)CCN1C[C@@H]2CN(c3ccccc3)C[C@@H]2C1=O` it is -94%; for `CN(C)CC(=O)N1CCC2(CC(=O)N(c3cccc(C#N)c3)C2)C1` (configuration not stated) it is 3.37%.

Source of the values: ChEMBL document CHEMBL4513216, “Probing the Open Global Health Chemical Diversity Library for Multistage-Active Starting Points for Next-Generation Antimalarials” (ACS Infect Dis, 2020).
